Test results as given in ChEMBL document CHEMBL1133737, “Topoisomerase I-mediated antiproliferative activity of enantiomerically pure fluorinated homocamptothecins” (J Med Chem, 2000).

Experiments:
A549 = assay: Cytotoxicity against A549 tumor cell line determined by WST-1 assay; format: functional, cell-based; details: Homo sapiens
How it was run: (§1)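 Cells exposed to drug for 72 h; surviving cells measured colorimetrically with soluble tetrazolium WST-1. IC50 is the mean of triplicate determinations. HT29 and A549 sourced from ATCC. T24r was derived from T24 bladder carcinoma by prolonged exposure to vinorelbine, PE1001 and doxorubicin, and is multidrug resistant through Pg-P overexpression. A549 is resistant through MRP overexpression.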

[1] = target: T1, DNA topoisomerase 1 (Homo sapiens) (UniProt P11387); assay: Stimulation of pKMp27 DNA cleavage by human DNA topoisomerase I in presence of 0.1 uM of compound
T1 sequence (whole entry): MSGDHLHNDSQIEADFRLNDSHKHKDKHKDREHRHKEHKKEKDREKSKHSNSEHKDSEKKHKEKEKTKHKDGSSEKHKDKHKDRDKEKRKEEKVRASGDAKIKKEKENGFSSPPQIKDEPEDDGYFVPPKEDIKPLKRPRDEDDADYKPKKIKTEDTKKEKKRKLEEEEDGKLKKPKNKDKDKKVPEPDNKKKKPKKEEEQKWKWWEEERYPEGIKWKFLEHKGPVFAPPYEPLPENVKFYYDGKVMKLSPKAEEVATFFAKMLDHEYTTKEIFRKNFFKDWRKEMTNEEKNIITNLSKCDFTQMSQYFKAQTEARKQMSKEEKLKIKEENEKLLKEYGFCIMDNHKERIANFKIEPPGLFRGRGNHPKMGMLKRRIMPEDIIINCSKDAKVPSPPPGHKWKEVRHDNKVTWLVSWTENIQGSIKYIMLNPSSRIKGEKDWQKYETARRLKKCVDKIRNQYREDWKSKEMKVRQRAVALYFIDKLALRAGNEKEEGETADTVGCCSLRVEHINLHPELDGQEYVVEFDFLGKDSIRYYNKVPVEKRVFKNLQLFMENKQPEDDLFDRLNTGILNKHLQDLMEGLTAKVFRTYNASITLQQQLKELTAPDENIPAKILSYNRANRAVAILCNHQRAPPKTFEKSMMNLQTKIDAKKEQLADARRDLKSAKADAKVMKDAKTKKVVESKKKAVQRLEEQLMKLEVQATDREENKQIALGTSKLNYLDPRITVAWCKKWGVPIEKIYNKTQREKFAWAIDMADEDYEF
How it was run: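 Human Topo I incubated with supercoiled plasmid pKMp27 DNA and 0.1 µM drug. Products resolved on agarose gel containing ethidium bromide. Nicked DNA fraction quantified and stimulation calculated as (N−N0)/N0, where N and N0 are the nicked fractions with and without drug. Values compiled from quantitative analysis of three gels.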

HT-29 = assay: Cytotoxicity against HT-29 tumor cell line determined by WST-1 assay; format: functional, cell-based; details: Homo sapiens; how it was run: as §1
T-24 = assay: Cytotoxicity against T24 tumor cell line determined by WST-1 assay; format: functional, cell-based; details: Homo sapiens; how it was run: as §1

Structure (SMILES) | IC50 (A549) [µM] | Stimulation [1] | IC50 (HT-29) [µM] | IC50 (T-24) [µM]
CC[C@@]1(O)CC(=O)OCc2c1cc1n(c2=O)Cc2cc3cc(F)c(F)cc3nc2-1 [DIFLOMOTECAN] | 0.0034 | 32 | 0.0084 | 0.0004
CC[C@@]1(O)CC(=O)OCc2c1cc1n(c2=O)Cc2cc3cccc(F)c3nc2-1 | 0.13 | 7.3 | 0.19 | 0.022
CC[C@@]1(O)CC(=O)OCc2c1cc1n(c2=O)Cc2cc3c(F)cc(F)cc3nc2-1 | 0.0019 | 30 | 0.01 | 0.00032
CC[C@@]1(O)CC(=O)OCc2c1cc1n(c2=O)Cc2cc3cc(F)ccc3nc2-1 | 0.022 | 17 | 0.027 | 0.0045
CC[C@@]1(O)CC(=O)OCc2c1cc1n(c2=O)Cc2cc3c(F)cccc3nc2-1 | 0.017 | 18 | 0.02 | 0.0016
CC[C@@]1(O)C(=O)OCc2c1cc1n(c2=O)Cc2cc3ccccc3nc2-1 [CAMPTOTHECIN] | 0.067 | 8.2 | 0.08 | 0.088
CC[C@@]1(O)CC(=O)OCc2c1cc1n(c2=O)Cc2cc3ccc(F)cc3nc2-1 | 0.0029 | 29 | 0.011 | 0.00017
CC[C@@]1(O)CC(=O)OCc2c1cc1n(c2=O)Cc2cc3ccccc3nc2-1 [HOMOCAMPTOTHECIN] | 0.026 | 21 | 0.03 | 0.0033
